For experiment [1], the system named is Pseudomonas aeruginosa. As to the kind of experiment: Potentiation of moxifloxacin-induced antibiotic activity against Pseudomonas aeruginosa PAO1 assessed as MIC fold reduction at 8 ug/ml after 18 hrs by microbroth dilution method. The class given is functional. The settings on record: dose 8 µg/ml.
Experiment [2] has as its system Pseudomonas aeruginosa. As to the kind of experiment: Potentiation of doxycycline-induced antibiotic activity against Pseudomonas aeruginosa PAO1 assessed as MIC fold reduction at 8 ug/ml after 18 hrs by microbroth dilution method. The class given is functional. The settings on record: dose 8 µg/ml. A digest of the protocol: (§1)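 Adjuvant held at a fixed 8 μg/mL while the antibiotic was 2-fold serially diluted in Mueller-Hinton broth (MHB), per CLSI microbroth dilution. Overnight cultures were adjusted in saline to 0.5 McFarland, then diluted 1:50 in MHB to about 5 × 10^5 CFU/mL final, and incubated 18 h at 37 °C. MIC was the lowest concentration with no visible turbidity, confirmed at 590 nm. Fold potentiation = MIC alone / MIC with adjuvant.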

In experiment [3] the test system is Pseudomonas aeruginosa. As to the kind of experiment: Potentiation of chloamphenicol-induced antibiotic activity against Pseudomonas aeruginosa PAO1 assessed as MIC fold reduction at 8 ug/ml after 18 hrs by microbroth dilution method. The class given is functional. The settings on record: dose 8 µg/ml. The method in brief:
as §1
For orientation: Dilution methods test growth across graded concentrations, often in twofold steps.

Experiment [4] has as its system Pseudomonas aeruginosa. As to the kind of experiment: Potentiation of novobiocin-induced antibiotic activity against Pseudomonas aeruginosa PAO1 assessed as MIC fold reduction at 8 ug/ml after 18 hrs by microbroth dilution method. The class given is functional. As to conditions: dose 8 µg/ml.
Experiment [5] concerns Acinetobacter baumannii. Nature of the experiment: Potentiation of novobiocin-induced antibiotic activity against Acinetobacter baumannii ATCC 17978 assessed as MIC fold reduction at 8 ug/ml after 18 hrs by microbroth dilution method. The class given is functional. The settings on record: dose 8 µg/ml.
The test system of experiment [6] is Acinetobacter baumannii. Nature of the experiment: Potentiation of pleuromutilin-induced antibiotic activity against Acinetobacter baumannii ATCC 17978 assessed as MIC fold reduction at 8 ug/ml after 18 hrs by microbroth dilution method. The class given is functional. As to conditions: dose 8 µg/ml.
Experiment [7] has as its system Escherichia coli. Nature of the experiment: Potentiation of pleuromutilin-induced antibiotic activity against Escherichia coli ATCC 25922 assessed as MIC fold reduction at 8 ug/ml after 18 hrs by microbroth dilution method. The settings on record: dose 8 µg/ml. The class given is functional.
For experiment [8], the system named is Escherichia coli. Nature of the experiment: Potentiation of trimethoprim-induced antibiotic activity against Escherichia coli ATCC 25922 assessed as MIC fold reduction at 8 ug/ml after 18 hrs by microbroth dilution method. The class given is functional. As to conditions: dose 8 µg/ml.
For experiment [9], the system named is Escherichia coli. As to the kind of experiment: Potentiation of sulfamethoxazole-induced antibiotic activity against Escherichia coli ATCC 25922 assessed as MIC fold reduction at 8 ug/ml after 18 hrs by microbroth dilution method. The settings on record: dose 8 µg/ml. The class given is functional.
The subject of experiment [10] is Acinetobacter baumannii. Nature of the experiment: Antibacterial activity against Acinetobacter baumannii ATCC 17978 assessed as reduction in bacterial growth after 18 hrs by microbroth dilution method. The class given is functional. A digest of the protocol:
(§2)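 CLSI microbroth dilution in MHB. Overnight cultures were adjusted to 0.5 McFarland in saline, diluted 1:50, and inoculated at about 5 × 10^5 CFU/mL. Agents were 2-fold serially diluted and incubated 18 h at 37 °C. MIC is the lowest concentration without visible turbidity, confirmed by absorbance at 590 nm. Medium with and without cells served as controls.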

Experiment [11] concerns Staphylococcus epidermidis. As to the kind of experiment: Antibacterial activity against methicillin-resistant Staphylococcus epidermidis 61589 assessed as reduction in bacterial growth after 18 hrs by microbroth dilution method. The class given is functional. A digest of the protocol:
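Broth microdilution per CLSI in Mueller-Hinton broth (MHB). Overnight cultures were adjusted to 0.5 McFarland in saline, diluted 1:50 in MHB, and added at about 5 × 10^5 CFU/mL final to equal volumes of 2-fold serial dilutions of agent. Incubation was 18 h at 37 °C. MIC was the lowest concentration with no visible turbidity, confirmed by absorbance at 590 nm.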

The subject of experiment [12] is Pseudomonas aeruginosa. As to the kind of experiment: Potentiation of ceftolozane-induced antibiotic activity against MDR clinical isolate Pseudomonas aeruginosa PA264 assessed as MIC fold reduction at 8 ug/ml after 18 hrs by microbroth dilution method. The class given is functional, organism-based. As to conditions: dose 8.0 µg/ml. The method in brief: as §1
Experiment [13] has as its system Pseudomonas aeruginosa. As to the kind of experiment: Antibacterial activity against MDR clinical isolate Pseudomonas aeruginosa PA108590 assessed as reduction in bacterial growth after 18 hrs by microbroth dilution method. The class given is functional. The method in brief: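 CLSI broth microdilution. Overnight cultures were adjusted in saline to 0.5 McFarland, diluted 1:50 in Mueller-Hinton broth (MHB), and inoculated at about 5 × 10^5 CFU/mL. Agents were 2-fold serially diluted in MHB, mixed 1:1 with inoculum, and held at 37 °C for 18 h. MIC was the lowest concentration with no visible turbidity, confirmed at 590 nm.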

For experiment [14], the system named is Pseudomonas aeruginosa. Nature of the experiment: Antibacterial activity against MDR clinical isolate Pseudomonas aeruginosa PA88949 assessed as reduction in bacterial growth after 18 hrs in presence of cefiderocol by microbroth dilution method. The class given is functional. The method in brief: (§3)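 Checkerboard in MHB. Cefiderocol was 2-fold serially diluted along one axis and the adjuvant along the other. Inoculum was prepared from 0.5 McFarland saline suspensions diluted 1:50 in MHB, giving about 5 × 10^5 CFU/mL final. Plates ran 18 h at 37 °C, with turbidity confirmed at 590 nm. FIC = combination MIC ÷ MIC alone for each agent, and FIC index = sum of both. Interpretation: ≤0.5 synergy, >0.5–4 additive, >4 antagonism.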

For experiment [15], the system named is Pseudomonas aeruginosa. Nature of the experiment: Antibacterial activity against […] Pseudomonas aeruginosa PAO1 assessed as potentiation of cefiderocol antibacterial activity by measuring FIC index after 18 hrs by microbroth dilution method. The class given is functional. A digest of the protocol: as §3
In experiment [16] the test system is Pseudomonas aeruginosa. As to the kind of experiment: Antibacterial activity against colistin-resistant clinical isolate Pseudomonas aeruginosa PA91433 assessed as potentiation of cefiderocol antibacterial activity by measuring FIC index after 18 hrs by microbroth dilution method. The class given is functional. A digest of the protocol:
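Checkerboard in MHB (iron-replete, not iron-depleted CAMHB). Cefiderocol was 2-fold serially diluted along one axis and the adjuvant along the other. Inoculum was 0.5 McFarland diluted 1:50, about 5 × 10^5 CFU/mL final. Incubation was 18 h at 37 °C, with turbidity read visually and confirmed at 590 nm. FIC was the MIC in combination over the MIC alone for each agent, and the FIC index was their sum. Cut-offs were ≤0.5 synergy, >0.5–4 additive, >4 antagonism.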

Experiment [17] concerns Acinetobacter baumannii. Nature of the experiment: Antibacterial activity against Acinetobacter baumannii ATCC 17978 assessed as reduction in bacterial growth after 18 hrs in presence of cefiderocol by microbroth dilution method. The class given is functional. A digest of the protocol:
(§4)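 Checkerboard in Mueller-Hinton broth: cefiderocol 2-fold diluted on one axis, adjuvant 2-fold on the other. Overnight cultures were adjusted to 0.5 McFarland in saline, diluted 1:50 in MHB, and inoculated at about 5 × 10^5 CFU/mL. Incubation was 18 h at 37 °C. Turbidity was read visually and confirmed at 590 nm. FIC index = FIC of antibiotic + FIC of adjuvant; ≤0.5 synergy, >4 antagonism.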

The test system of experiment [18] is Acinetobacter baumannii. As to the kind of experiment: Antibacterial activity against Acinetobacter baumannii AB031 assessed as potentiation of cefiderocol antibacterial activity by measuring FIC after 18 hrs by microbroth dilution method. The class given is functional. The method in brief: as §4
The next experiment deals with Enterobacter cloacae. As to the kind of experiment: Antibacterial activity against Enterobacter cloacae 117029 assessed as reduction in bacterial growth after 18 hrs by microbroth dilution method. The class given is functional. The method in brief:
as §2

The subject of experiment [19] is Escherichia coli. Nature of the experiment: Antibacterial activity against Escherichia coli ATCC 25922 assessed as potentiation of cefiderocol antibacterial activity by measuring FIC after 18 hrs by microbroth dilution method. The class given is functional. A digest of the protocol: as §4
The next experiment has as its system Klebsiella pneumoniae. As to the kind of experiment: Antibacterial activity against Klebsiella pneumoniae KP113250 assessed as potentiation of cefiderocol antibacterial activity by measuring FIC after 18 hrs by microbroth dilution method. The class given is functional. The method in brief:
as §4

The subject of experiment [20] is Pseudomonas aeruginosa. Nature of the experiment: Potentiation of antibiotic activity against Pseudomonas aeruginosa PA259 assessed as MIC fold reduction in ID-CAMHB condition at 8 ug/ml after 18 hrs by microbroth dilution method. The settings on record: dose 8.0 µg/ml.

≈ marks a conversion by molar mass, not a printed value. Calls of active or inactive are those of the source.

As for `NC[C@H]1O[C@H](O[C@H]2[C@H](OCCCCc3cn(-c4ccc(NC(=O)c5cc(Cl)ccc5O)cc4)nn3)[C@@H](O[C@H]3O[C@H](CO)[C@@H](O)[C@H](N)[C@H]3O)[C@H](N)C[C@@H]2N)[C@H](N)C[C@@H]1O`, the “fold change (FC)” value in the experiment with Pseudomonas aeruginosa [1], in the experiment with Pseudomonas aeruginosa [2], with Pseudomonas aeruginosa [3], in the experiment with Pseudomonas aeruginosa [4], with Acinetobacter baumannii [5] and in the experiment with Acinetobacter baumannii [6] was 4 in each case. Further, the “fold change (FC)” value in the experiment with Escherichia coli [7], in the experiment with Escherichia coli [8] and with Escherichia coli [9] was 4 in each case. The MIC (as a rule, the lowest concentration that inhibits growth of the organism) was more than 128 µg/mL in the experiment with Acinetobacter baumannii [10]; 128 µg/mL (≈ 153 µM) in [11]; more than 128 µg/mL in the experiment with Pseudomonas aeruginosa [13]; 0.25 µg/mL in the experiment on Pseudomonas aeruginosa [14]; 16 µg/mL in the experiment with Acinetobacter baumannii [17]; more than 128 µg/mL in the experiment with Enterobacter cloacae. Besides, the outcome in the experiment on Pseudomonas aeruginosa [12] and in the experiment with Pseudomonas aeruginosa [20] was Active. For the same molecule, the FIC in the experiment with Pseudomonas aeruginosa [15] was 0.258; in the experiment with Pseudomonas aeruginosa [16], 0.016; with Acinetobacter baumannii [18], 0.5; in the experiment with Escherichia coli [19] it was 0.5; in the experiment with Klebsiella pneumoniae, 0.25.

The values above are taken from ChEMBL document CHEMBL5136969, “A niclosamide-tobramycin hybrid adjuvant potentiates cefiderocol against P. aeruginosa” (2021).
